# Assay results from ChEMBL document CHEMBL4513216, “Probing the Open Global Health Chemical Diversity Library for Multistage-Active Starting Points for Next-Generation Antimalarials” (ACS Infect Dis, 2020).
# Assay: Toxicity liver stage against HepG2, at 10uM
# Assay type: cell-based
# Set-up: test concentration 10 uM, cell line HepG2-A16-CD81EGFP
# Settings: human, HepG2-A16-CD81EGFP cells; read-out: INHIBITION
# Procedure, shortened: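 Uninfected HepG2-A16-CD81EGFP cells, 3 × 10^3 per well, 1536-well, plated on prespotted compound at 10 μM final, parasite-free screening media added to match infected plates; puromycin 10 μM positive, DMSO 0.5% negative; run in parallel with 48 h PbLuc assay at 37 °C, 5% CO2; viability by CellTiter-Glo luminescence, normalized to controls.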
row,Compound,cytotoxicity at 10 µM [%]
1,CC(=O)N[C@H](C)c1c(-c2ccc(Cl)cc2)noc1C(=O)O,3.29
2,NC(=O)CN1C(=O)CO[C@H]2CN(Cc3ccc(C(F)(F)F)cc3)C[C@H]21,0.523
3,O=C(Nc1ccccc1)[C@H]1CN2CCC1C[C@@H]2Cn1cc(CO)nn1 (stereo partly drawn),-2.42
4,CC(=O)N1N=C(c2ccccc2)OC1C(=O)NCCOc1ccccc1 (stereo not drawn),-2.86
5,CNC(=O)c1cc(-c2ccccc2OC)[nH]n1,-2.77
6,CCOC(=O)[C@@H]1[C@@H](O)C(=O)N(C)C12CCN(C(=O)OC)CC2,1.97
7,Cn1c(-c2cccs2)nn(CCNS(=O)(=O)c2ccccc2Cl)c1=O,-9.48
8,Cc1cccc(OC2CCN(C(=O)Cn3ccc4ccccc43)CC2)n1,1.53
9,Cc1nsc(C(=O)NCCc2cccs2)n1,-2.67
10,O=S(=O)(Nc1cnn(C2CCOCC2)c1)c1ccc(Br)cc1,5.05
11,CCN(C)C1COC2(CCN(C(=O)c3ccc4[nH]ccc4c3)CC2)C1 (stereo not drawn),-5.96
12,CCN1C(=O)C(c2ccccc2)CC12CCN(c1ncccn1)CC2 (stereo not drawn),1.11
13,COCCC(=O)N1Cc2[nH]nc(COc3cccnc3)c2C1,-2.97
14,c1cncc(CN2CCC3(CCCN(c4nncs4)C3)C2)c1 (stereo not drawn),-144
15,Cc1cncc(C(=O)NCC2COCc3c(C)nnn3C2)c1 (stereo not drawn),-2.03
16,CC(C)CN1CCC2(CC(C(=O)NCc3cccnc3)=NO2)C1 (stereo not drawn),-5.99
17,CC(C)(C)n1ncc2c1NC(=O)CC2c1ccc(C(=O)O)cc1 (stereo not drawn),2.08
18,COc1cccc(S(=O)(=O)NC2CNC(=O)C2)c1 (stereo not drawn),-21.7
19,COc1ccc(C)cc1S(=O)(=O)NCCC(O)c1ccccc1 (stereo not drawn),0.197
20,CCOc1ccc(N2CCCN=C2NC(=O)c2ccccc2C)cc1,-6.69
21,O=C(Cc1ccccc1F)N1CCC[C@@H]1Cn1c(=O)oc2ccccc21,2.69
22,Cc1csc(C(Cc2ccsc2)NC(=O)C2CCN(S(C)(=O)=O)CC2)n1 (stereo not drawn),-18
23,CN(C)CCOc1cc(NC(=O)COCC(F)(F)F)ccn1,-2.29

row,Compound,cytotoxicity at 10 µM [%]
1,CCC(C)C(=O)NCc1ccn(-c2ccc(F)cc2)n1 (stereo not drawn),-2.42
2,CCc1nnsc1C(=O)NCCCC(CC)(CC)C1OCCO1,5.95
3,CCC(=O)N(C)Cc1cccc(OC(C)C)c1,12.8
4,CCN(CC1CCOC1)S(=O)(=O)Cc1ccccc1Cl (stereo not drawn),-0.768
5,COc1ccc(Cl)cc1NCC(=O)N(Cc1ccccn1)C1CC1,8.13
6,Cc1noc(C(C)N2CCN(CCc3ccncc3)CC2)n1 (stereo not drawn),2.67
7,Cc1noc(C)c1C(C)NC(=O)N1CCCN(C(=O)c2ccsc2)CC1 (stereo not drawn),-0.77
8,CC(C)CC(=O)N1CCC2(CC1)OCCO2,4.37
9,O=C(Cc1cccnc1)NCCSc1ccccc1F,-6.45
10,Cc1nc2ccccc2nc1CN1CCc2c(nc(C3CC3)n2C)C1,7.97
11,CC(C)CNC(=O)COc1cccc[n+]1[O-],-8.35
12,CCN(CCO)C(=O)Nc1ccc(OCCOC)nc1,-5.71
13,COc1ccccc1CNC(Cn1cncn1)c1ccccc1 (stereo not drawn),-6.1
14,Cc1ccoc1C(=O)N1CCOC2(CCCC2)C1,-4.55
15,N#Cc1cn(CCCN2CCc3ccccc32)c(=O)[nH]c1=O,6.48
16,c1ccc(C(c2ccccc2)N2CCN(CCn3cncn3)CC2)cc1,-7.72
17,Cc1cnn(C2CN(CC(=O)NCC3(c4ccccc4)CCC3)C2)c1,-4.2
18,CCOC(=O)C1CCN(Cc2c(O)ccc3oc4c(c23)CCCC4)CC1,-1.2
19,NC(=O)CCCNC(=O)Cc1cccc(I)c1,-3.71
20,Cc1nn(C)c(N(C)C)c1CNC(C)c1cccnc1 (stereo not drawn),-2.8
21,C1CC(c2noc(C3CC3)n2)CN(CCOCC2CC2)C1 (stereo not drawn),-8.91
22,Cc1nc(C(=O)NCc2ccc(N3CCNC(=O)C3)c(F)c2)cs1,-0.0162
23,OCC1(NCc2cnc(-c3ccsc3)s2)CCOCC1,-3.1

row,Compound,cytotoxicity at 10 µM [%]
1,Cc1ccc(OCCC(=O)N(C)CCC#N)cc1C,6.5
2,COCc1csc(NC(=O)NCc2ccc(C)s2)n1,2.44
3,Cc1nnc(NC(=O)CN2CCCC2c2noc(C3CC3)n2)s1 (stereo not drawn),5.22
4,CN(C)C(=O)C(C)(C)c1ccc2c(c1)OCCO2,-1.52
5,O=C(c1cc[nH]c(=O)c1)N1CCn2c(nnc2-c2ccccc2)C1,-4.71
6,O=C(Nc1ccccc1-c1cccs1)N1CCOCC1,-5.01
7,Cc1nc(CN2CCCN(C(=O)c3ccn(C)c(=O)c3)CC2)cs1,-12.7
8,Cn1cc(CNC(=O)C2CCCN(Cc3cccc(F)c3)C2)cn1 (stereo not drawn),3.44
9,COCCOc1ccc(CNc2nc3ccccc3o2)cn1,7.45
10,CCOc1ccc(S(=O)(=O)C(C)C(=O)Nc2cc(C)no2)cc1 (stereo not drawn),5.07
11,O=C(CCc1nc(C2CC2)no1)c1ccccc1,-6.43
12,N#Cc1ccc(CN2CCNC(=O)C2c2cccs2)cc1 (stereo not drawn),-2.89
13,CC(=O)N1CCN(C(C)c2ccc(Br)cc2)CC1 (stereo not drawn),-5.63
14,CC(Cn1cccn1)NC(=O)NCCCN1CCc2ccccc2C1 (stereo not drawn),-3.08
15,COc1ccc(CNCCn2c(C)nc3ccccc32)cc1O,-3.51
16,CC(C)CNC(=O)CCN1C(=O)CCc2cc(F)ccc21,8.17
17,CCCc1noc(CCC(=O)NC(C)c2nnc3n2CCCCC3)n1 (stereo not drawn),4.05
18,Cc1ccn(-c2ccccc2NCc2cccnc2C)n1,1.34
19,Cc1csc(CNC(=O)NC2CCN(c3ncccn3)CC2)n1,-10.6
20,Cc1nc(CC(=O)N2CCCN(c3ccc(C#N)cc3)CC2)cs1,2.37
21,Cc1cnn(C2CCCN(C(=O)c3cc(C)sc3C)C2)c1 (stereo not drawn),-1.4
22,O=C(C1CCC1)N1CCCC1c1nnc2n1CCCCC2 (stereo not drawn),1.26
23,O=C(CCn1ccccc1=O)N1CCCC(COc2ccc(F)cc2)C1 (stereo not drawn),-4.19

row,Compound,cytotoxicity at 10 µM [%]
1,O=C1CCC(C(=O)N2CCOC(Cc3ccc(F)cc3)C2)=NN1 (stereo not drawn),-6.26
2,CC(=O)NCC(=O)N1CCCC2(CCC(=O)N(CCc3c[nH]cn3)C2)C1 (stereo not drawn),2.77
3,CN1C(=O)CC(C(=O)O)C12CCN(c1ccc3c(n1)CCCC3)CC2 (stereo not drawn),2.78
4,CCCN(Cc1nc(-c2ccc(F)c(OC)c2)oc1C)CC1CCCO1 (stereo not drawn),-1.03
5,COCCN(CC1CCCN(C2Cc3ccccc3C2)C1)C(=O)COC (stereo not drawn),-5.98
6,O=C1NC(C(=O)NCc2cccnc2Oc2ccccc2F)CO1 (stereo not drawn),8.99
7,CCC1CN(Cc2nnc(C(C)C)o2)CCC(=O)N1Cc1ccccc1 (stereo not drawn),3.33
8,O=C(c1ccccn1)N1CCc2c(nc(-c3ccncc3)[nH]c2=O)C1,2.99
9,COCCC(=O)N1CCCC2(CCC(=O)N(CCc3c[nH]cn3)C2)C1 (stereo not drawn),-3.76
10,CCCN1CC2(CCN(c3cc(C4CC4)ncn3)CC2)CC1C(=O)O (stereo not drawn),-9.88
11,Cc1ccccc1CN1CCNC(=O)C1CC(=O)NCC1CCCCC1 (stereo not drawn),-8.77
12,CCn1cc(CNC2CCN(c3cccc(C)c3C)CC2)cn1,-9.99
13,COc1cccc(C2CCCN2C(=O)CC2=CSC3=NCCCN23)c1 (stereo not drawn),-0.277
14,Cc1ccc(O)c(-c2cc(NCCO)nc3[nH]ccc23)c1,14.1
15,COc1cccc(CCn2ccnc2-c2cn(C3CCNCC3)nn2)c1,-7.23
16,COCc1ccc(C(=O)N2CCC(Oc3ccccc3)(C(=O)O)CC2)o1,0.871
17,CCc1cnc(C)nc1NC(CC)c1ncnn1CC (stereo not drawn),-10.2
18,COc1cc(CN2CCCC23CCN(c2ccccn2)CC3)ccc1F,-11.5
19,O=C(Nc1cc(F)ccc1OCC1CCCO1)NC1CC1 (stereo not drawn),0.043
20,COc1ccc(C(=O)N2CCCC2c2cnn(C)c2)cn1 (stereo not drawn),-3.63
21,O=C(CS(=O)(=O)Cc1cc(Cl)c2c(c1)OCO2)N1CCCCCC1,-2.8
22,Cc1ccc(C(O)CNC(=O)Nc2cc(C)nn2C)cc1 (stereo not drawn),-13.3
23,Cc1ccc(-c2noc(CN3CCc4nn(C)c(=O)cc4C3)n2)cc1,-8.78

row,Compound,cytotoxicity at 10 µM [%]
1,Cc1noc(C(C)C)c1C(=O)NCCCN1CCC(C)CC1,-15.9
2,Cc1cnn(CC2CCCN2CC(=O)Nc2nccs2)c1 (stereo not drawn),-4.34
3,Cc1ccc(S(C)(=O)=O)cc1C(=O)N1CCCC(n2cncn2)C1 (stereo not drawn),-8.21
4,CCN(Cc1ccco1)C(=O)Nc1cc(C(F)(F)F)c[nH]c1=O,-2.6
5,CCC(CO)NCc1ccc(-c2ccc(Br)cc2)o1 (stereo not drawn),-5
6,Cc1ccc(CN(CCCN2CCOCC2)Cc2cnc(C)n2C)o1,-24
7,CCN1CCC2(CCN(c3ncccn3)CC2)C1=O,1.26
8,CCc1ccc(CN2CC[C@H]3C[C@H](c4nnc(C)[nH]4)O[C@@H]3C2)o1,-8.51
9,O=C(O)c1cc2c(nc1N1CCOCC1)CCN(C1CCOC1)CC2 (stereo not drawn),6.68
10,COc1ncccc1CN1CCc2[nH]nc(C(=O)N3CCCC3C)c2C1 (stereo not drawn),-4.4
11,CN(C)c1ncnc2c1CCN(Cc1nccs1)CC2,6.1
12,CCN(C)c1ncnc2c1CCN(C(=O)COC)CC2,1.75
13,c1cnc(NCc2nnn3c2CN(Cc2ccco2)CCC3)nc1,9.08
14,C1CC(CO[C@@H]2CC[C@H]3[C@H]2OCCN3CC2CC2)CCO1,11.4
15,O=C(c1ccc(F)cc1)N1CC[C@H]2[C@H]1CCN2CC1CC1,-1.92
16,CCOC1CC2(CCN(Cc3nccn3C)CC2)C1,-144
17,O=C(C1CC1)N1CC2(CCNCC2)c2cc(F)ccc21,0.317
18,COCC(=O)N1CCCC2(CCN(CCN3CCCC3)CC2)C1,4.71
19,CC(C)N1CCC2(CC1)CC(NS(C)(=O)=O)c1ccccc1O2 (stereo not drawn),7.16
20,CC(=O)N1CCC2(CCN(Cc3cccc(F)c3)CC2)CC1,-5.46
21,Cc1ccc(N2CCO[C@H]3CN(Cc4cccnc4)C[C@H]32)nn1,-81.3
